# Source: PubChem BioAssay
# Calb FLC – affects C. albicans growth with fluconazole. C. albicans CaCi-2 (fluconazole-resistant clinical isolate) + fluconazole, Alamar Blue growth, 48 h. growth inhibition, % (test concentration not listed). 300,000 tested, 0.57% active;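 active means growth inhibition above about 58% in most replicates, limit read from the data, passing the limit was not always enough; inconclusive means exactly half the replicates above a set limit; inactive means most replicates below a set limit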;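 further: all wells also contain fluconazole at 8 µg/ml as a sub-toxic cotreatment; 0% = median of DMSO wells and 100% = median of geldanamycin control wells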
# HSF1 activator – increases HSF-1 driven luciferase reporter signal; NIH3T3-HGL HSF-1 luciferase reporter, MG132, 8 h; 100% = twice DMSO control signal; activation, % at 9 µM; 300,000 tested, 1.7% active;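 active means mean replicate activation of at least 50% with a set share of replicates each reaching 50%; inconclusive means only one of those two conditions met; inactive means mean below 50% and too few replicates reaching it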;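 further: 0% = median of the neutral control wells and 100% = twice that signal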
# T cruzi repl – T. cruzi replication inhibition; inhibition, % (test concentration not listed); AID 1885; T. cruzi beta-gal in NIH3T3, luminescence, 90 h; 300,000 tested, 1.4% active;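 active means mean inhibition across valid replicates above about 55%, limit read from the data; inconclusive means mean below that limit but half or more replicates reach it; inactive means mean below it, under half of replicates reach it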;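 further: signal also drops with host cell toxicity which is not excluded here; 0% = plate median of DMSO wells and 100% = zero luminescence signal; higher percent means less beta-gal luminescence so fewer parasites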
#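 System: Mouse NIH/3T3 fibroblasts infected with β-gal-expressing T. cruzi Tulahuen C4 | Quantity: NIH/3T3 cells, 5,000 per well | Reagent: 5000 reporter trypomastigotes per well | Dosing: Compound pinned at 50 nL/well, DMSO | Schedule: 3 h host attachment, then at least 90 h co-culture | Detection: GalScreen luminescence, 60 min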
# HSF1 inh – HSF1 inhibition; NIH3T3-HGL HSE-luciferase, MG132-induced, luminescence 8 h; stronger effect = lower value; activity change, negative = inhibition, % at 7.5 µM (by protocol); 300,000 tested, 0.77% active; AID 2098;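 active means more than half of replicate wells show activity change below -50%, luminescence cut by over half; inconclusive means some wells, but at most half, below -50%; inactive means no replicate well below -50%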;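 further: luciferase reports HSF-1 transcriptional activity via heat shock element; 0% = median of DMSO wells and -100% = zero luminescence signal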
# HIF activator – HIF pathway transcriptional activation; U2OS HRE-luciferase reporter, luminescence; normalized: DMSO 0%, desferrioxamine 100%; activation, % at 7.5 µM (by protocol); 300,000 tested, 0.32% active; AID 1910;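 active means mean activation of at least 10% of the iron chelator positive control signal, with at least half of replicates also reaching 10%; inconclusive means mean and replicate majority disagree about reaching 10%; inactive means mean and most replicates under 10%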
# * = called active by the depositor; u = inconclusive; x = not tested or not shown. Shown are actives, neighbours in structure and some others; about 4.4% of the full set was active somewhere.
SMILES,Calb FLC,HSF1 activator,T cruzi repl,HSF1 inh,HIF activator
COc1ccc(Cl)cc1/C=C/c1ccc2cccc(O)c2n1,10.7,-3.2,33.8,-14.3,2.6
Cc1ccc(SCn2nnc3ccccc3c2=O)c(C)c1,-2.7,65.6*,-1.2,36.5,2.9
CC1CCN(c2nc(-c3ccncc3)nc3ccccc23)CC1,2.1,-50.3,51.0,-38.0,-0.5
O=C(O)c1ccc(NC(=S)NC(=O)c2ccc(-c3ccccc3)cc2)cc1,84.4*,23.8,-3.8,23.2,2.6
COC(=O)c1sc(-c2ccc(Cl)cc2)cc1NC(=O)/C=C/C(=O)O,16.3,66.2*,9.4,41.7,-0.3
COc1ccc(OCc2nnnn2-c2ccccc2)cc1,-3.5,54.6*,-6.9,13.9,0.3
Nc1cc(=O)[nH]c(SCC(=O)Nc2ccccc2Sc2ccccc2)n1,-7.1,-7.9,-3.0,-2.0,-1.0
CC(=O)Nc1nc2ccccc2n1CCOc1ccccc1,-4.5,-3.4,-22.8,2.0,-3.0
COc1ccc(C2C(C(C)=O)=C(O)C(=O)N2c2ccc(C)cc2)cc1 (stereo not given),4.1,60.6*,28.7,15.9,-9.3
CCCCOc1ccc(N2C(=O)CC(N(O)c3ccccc3)C2=O)cc1 (stereo not given),-7.9,107.0*,-10.7,54.5,1.9
CC(C)(C)N1CC23CCC(C[C@@H]2C1=O)O3 (stereo not given in full),-4.6,-46.6,-4.7,-32.4,-1.5
Cc1cc(C)c(C#N)c(SCc2nc3ccccc3[nH]2)n1,6.9,59.9*,-20.4,42.8,5.0
CC(=O)c1c(-c2ccc(Cl)cc2Cl)noc1C,-6.9,-63.5,-9.8,-57.5*,0.4
Cn1cc(S(=O)(=O)NC2CCCCC2)c(=O)n(C)c1=O,6.0,-9.8,-5.1,-3.9,0.2
CCOc1ccc(-c2cnc(NCc3cccc4ccccc34)n2CCOC)cc1,21.3,-87.7,72.0*,-83.3*,-1.8
CCOC(=O)Cn1cnc2scc(-c3ccc(C)cc3)c2c1=O,-11.0,1.2,16.8,-2.9,0.7
CC(=O)c1cccc(NS(=O)(=O)c2ccc(-c3cc(C)no3)s2)c1,17.6,8.7,-31.8,-4.4,44.2*
CCOC(=O)C1(CCOc2ccccc2)CCN(Cc2ccccc2O)CC1,-5.2,7.6,28.7,4.2,0.7
CC(Oc1ccc(Br)cc1)C(=O)Nc1ccc(S(=O)(=O)N(C)C2CCN(C)CC2)cc1 (stereo not given),2.8,-14.3,55.8*,2.3,2.0
C=CCc1cccc2cc(C(=O)NNC(=O)CC#N)c(=O)oc12,6.3,-14.5,-3.4,-4.0,-0.1
Cc1c(/C=N/Nc2ccc(C(=O)O)cc2)c2ccccc2n1C,-2.5,-64.7,-6.6,-65.3*,0.3
CC1CCc2c(sc(NC(=O)CSc3nnc(-c4ccccc4)o3)c2C#N)C1 (stereo not given),-9.5,53.2*,1.7,25.2,1.4
COc1ccc(/C=N/OCC(=O)Nc2cc(C)on2)cc1OC,0.5,-15.3,-6.9,-0.3,-0.5
CN(C)CCN(C(=O)CCS(=O)(=O)c1ccccc1)c1nc2cc3c(cc2s1)OCO3,0.6,18.9,38.1,-3.1,0.4
COc1ccc2oc(C(=O)Nc3ccc(S(=O)(=O)N(C)C4CCN(C)CC4)cc3)c(C)c2c1,9.6,-16.1,60.0*,-10.6,1.9
SMILES,Calb FLC,HSF1 activator,T cruzi repl,HSF1 inh,HIF activator
CCOc1ccc(CC(=O)N2N=C(C)CC2(O)C(F)(F)F)cc1 (stereo not given),3.6,28.5,4.0,-2.7,-0.3
O=C(O)Cn1cc(/C=c2/sc3nc4ccccc4n3c2=O)c2ccccc21,-4.0,7.1,-4.5,-14.9,2.0
COc1cc(C(=O)NCc2cccc(Cl)c2)ccc1OCC(=O)N1CCOCC1,-1.6,5.3,1.2,3.4,-4.6
Clc1cccc(Cl)c1CSc1nnc(-c2ccncc2)s1,-3.8,48.9,49.5,15.1,1.6
CC(=O)C1=C(O)C(=O)N(c2ccc(Br)cc2)C1c1ccc(Br)cc1 (stereo not given),8.6,25.3,-10.3,7.5,1.6
CC(C)(C)C1CCC(=NNC(=O)c2cc3c(s2)CCCC3)CC1 (stereo not given),5.5,-0.4,-3.0,7.0,x
CCCc1nc2ccc(NC(C)=O)cc2c(=O)n1Cc1ccc(Cl)cc1,3.9,60.3*,38.5,36.7,2.2
O=C1S/C(=C\c2ccc(N3CCOCC3)o2)C(=O)N1Cc1c(F)cccc1Cl,11.2,250.7*,39.7,184.9,0.1
CN(CC1CCCN(CCc2cccc(C(F)(F)F)c2)C1)C(=O)c1cc2ccccc2o1 (stereo not given),10.7,8.4,65.1*,-5.5,-10.9
COc1ccc(OC)c(NS(=O)(=O)c2c(C)nc3sccn3c2=O)c1,8.5,5.7,-6.0,-3.3,-0.2
Clc1ccc(CSc2nnc(-c3ccncc3)s2)cc1,12.9,11.3,59.4*,2.7,3.3
COc1cc(C(=O)Oc2ccccc2/C=N/NC(=O)c2ccc(Cl)cc2)cc(OC)c1OC,34.3,12.6,66.7*,19.2,71.0*
CCNC(=O)/C(C#N)=C/c1c(N(Cc2ccccc2)Cc2ccccc2)nc2ccccn2c1=O,-23.6,65.6*,17.0,22.1,-0.4
CSc1ccccc1NC(=O)c1cc(-c2cccnc2)nc2ccc(Br)cc12,-1.8,-13.0,69.3*,-4.4,-1.9
CCS(=O)(=O)N1Cc2ccccc2CC1C(=O)Nc1nc2ccccc2s1 (stereo not given),-13.9,-70.0,8.4,-60.8*,-0.2
COc1ccc(N2CCN(S(=O)(=O)CCNC(=O)COc3cccc(OC)c3)CC2)cc1,-1.1,6.8,-14.0,-5.9,0.7
CC1CCN(c2ccc(NC(=S)NC(=O)c3ccco3)cc2)CC1,-5.8,60.9*,24.4,14.3,2.1
O=C(COC(=O)COc1cccc(Br)c1)Nc1c(Cl)cccc1Cl,-2.2,54.2*,-34.6,6.1,-0.2
O=C(NCCc1ccc(Cl)cc1)c1n[nH]c2ccccc12,20.8,x,x,x,x
CC(=O)[C@@]1(O)C(C)CC2C3C=C(C)C4=Cc5c(cnn5-c5ccccc5)C[C@]4(C)C3C(O)C[C@@]21C (stereo not given in full),x,-57.5,64.3*,u,-1.0
COc1ccc(CN2CCC(C(=O)Nc3ccc(Oc4cccnc4)cc3)CC2)c(C)c1C,33.7,-88.3,12.8,-82.8*,-0.2
CC(C)OC(=O)Cn1c(=O)oc2ccccc21,-2.1,-61.9,-7.9,-51.7*,-1.0
CCS(=O)(=O)NCC(c1cccnc1)N1CCN(c2ccccc2)CC1 (stereo not given),1.1,8.5,41.3,-4.9,-0.1
Cc1ccc(OCC(=O)N/N=C/c2cccnc2)cc1C,-4.7,13.8,-10.1,-2.4,-0.4
CC(=O)c1sc(NC(=O)c2ccc(COc3ccccc3Cl)o2)nc1C,-2.5,-7.0,-1.2,-1.7,-1.7
Clc1ccc(CN(Cc2ccccc2)C(c2cccs2)c2nnnn2C2CCCC2)cc1 (stereo not given),-4.3,-9.1,50.2,-4.0,1.4
COc1ccc(C2CC(C)(c3ccc(OC)cc3OC)Nc3ccccc3N2)c(OC)c1 (stereo not given),u,13.1,73.5*,-4.8,0.6
CCN1CCN(CCNC(=O)c2ccc(/C=C3\Sc4ccccc4N(Cc4ccccc4F)C3=O)cc2)CC1,44.2,1.6,60.0*,5.0,0.1
